Series [1] relates to Influenza A virus. Description: Antiviral activity against Influenza A virus (A/udorn/307/1972 H3N2) infected in MDCK cells assessed as reduction in viral RNA titer at 8 uM after 24 to 48 hrs by RT-qPCR analysis. It is filed as functional, organism-based. A digest of the protocol:
(§1)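 Infection was the same: MDCK, Ud virus at moi 0.001 PFU/cell, 1 h adsorption, then compound at 4 or 8 μM in 1% DMSO medium. Supernatant was sampled at 24, 36 and 48 h. Neuraminidase-segment vRNA was reverse transcribed in duplicate (forward primer 1.25 μM, 12 h, 37 C), then amplified by probe qPCR in duplicate (primers 0.8 μM, probe 0.24 μM, 50 cycles). Results were normalized to the start of infection.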

Series [2] concerns Influenza A virus. Briefly: Antiviral activity against Influenza A virus (A/udorn/307/1972 H3N2) infected in MDCK cells assessed as inhibition of viral replication at 8 uM after 24 to 48 hrs by hemagglutination assay. It is filed as functional, organism-based. A digest of the protocol: (§2)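 MDCK cells infected with Ud virus at moi 0.001 PFU/cell. After 1 h adsorption, compound was added at 4 or 8 μM in medium containing 1% DMSO. Medium aliquots were taken at 24, 36 and 48 h and assayed for hemagglutinin (HA) titre. Infected cells without inhibitor served as the control.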

In series [3] the test system is Influenza A virus. Briefly: Antiviral activity against Influenza A virus (A/udorn/307/1972 H3N2) infected in MDCK cells assessed as reduction in viral RNA titer at 4 uM after 36 to 48 hrs by RT-qPCR analysis. In kind it is functional, organism-based. A digest of the protocol:
as §1
(In general: Real-time PCR tracks product formation cycle by cycle.)

Series [4] concerns Influenza A virus. Description: Antiviral activity against Influenza A virus (A/udorn/307/1972 H3N2) infected in MDCK cells assessed as inhibition of viral replication at 4 uM after 36 to 48 hrs by hemagglutination assay. In kind it is functional, organism-based. A digest of the protocol:
as §2

Series [5] concerns Influenza A virus. Description: Antiviral activity against Influenza A virus (A/udorn/307/1972 H3N2) infected in MDCK cells assessed as inhibition of viral replication at 4 uM after 48 hrs by hemagglutination assay. It is filed as functional, organism-based. A digest of the protocol: as §2
Series [6] deals with Influenza A virus. Description: Antiviral activity against Influenza A virus (A/udorn/307/1972 H3N2) infected in MDCK cells assessed as reduction in viral RNA titer at 4 uM after 48 hrs by RT-qPCR analysis. In kind it is functional, organism-based. A digest of the protocol: as §1
Series [7] relates to Influenza A virus. Briefly: Antiviral activity against Influenza A virus (A/udorn/307/1972 H3N2) infected in MDCK cells assessed as inhibition of viral replication at 4 to 8 uM after 24 hrs by hemagglutination assay. In kind it is functional, organism-based. A digest of the protocol: as §2
The test system of series [8] is Influenza A virus. Description: Antiviral activity against Influenza A virus (A/udorn/307/1972 H3N2) infected in MDCK cells assessed as reduction in viral RNA titer at 4 to 8 uM after 24 hrs by RT-qPCR analysis. In kind it is functional, organism-based. A digest of the protocol:
as §1

The subject of series [9] is Influenza A virus. Description: Antiviral activity against Influenza A virus (A/udorn/307/1972 H3N2) infected in MDCK cells assessed as inhibition of viral replication at 4 uM after 36 hrs by hemagglutination assay. In kind it is functional, organism-based. A digest of the protocol:
as §2

Series [10] concerns Influenza A virus. Description: Antiviral activity against Influenza A virus (A/udorn/307/1972 H3N2) infected in MDCK cells assessed as reduction in viral RNA titer at 4 uM after 36 hrs by RT-qPCR analysis. It is filed as functional, organism-based. A digest of the protocol:
as §1

In series [11] the test system is Influenza A virus. Briefly: Antiviral activity against Influenza A virus (A/udorn/307/1972 H3N2) infected in MDCK cells assessed as reduction in viral RNA titer up to 6.5 hrs by RT-qPCR analysis. In kind it is functional, organism-based.
The next series deals with MDCK. Description: Cytotoxicity against MDCK cells infected with Influenza A virus (A/udorn/307/1972 H3N2) at 4 uM after 24 to 48 hrs by CellTiter-Glo cell viability assay. In kind it is cell-based, Canis lupus familiaris. As to conditions: dog. A digest of the protocol: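 CellTiter-Glo ATP luminescence was measured in MDCK cells infected with Ud virus at low multiplicity, with or without 4 μM compound. Cells were lysed at several times over the 48 h infection.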
(In general: Cellular ATP, detected with luciferase, serves as a proxy for viable cell number.)

Series [12] concerns Influenza A virus. Description: Antiviral activity against Influenza A virus (A/udorn/307/1972 H3N2) infected in MDCK cells assessed as inhibition of viral replication at 4 to 8 uM after 24 to 48 hrs by hemagglutination assay. It is filed as functional, organism-based. A digest of the protocol:
as §2

Series [13] deals with Influenza A virus. Description: Antiviral activity against Influenza A virus (A/udorn/307/1972 H3N2) infected in MDCK cells assessed as reduction in viral RNA titer at 4 to 8 uM after 24 to 48 hrs by RT-qPCR analysis relative to control. It is filed as functional. A digest of the protocol:
as §1

We go through nine compounds from ChEMBL document CHEMBL3098119, “Exploring naphthyl-carbohydrazides as inhibitors of influenza A viruses” (Eur J Med Chem, 2014).

The source made the active and inactive calls. No cut-off for these calls is given here.

In the case of `O=C(N/N=C(/c1ccc2c(c1)CCCC2)C1CC1)c1cc2ccccc2cc1O`, the inhibition result in the series with Influenza A virus [1] and with Influenza A virus [2] was “Active” throughout.

As for `O=C(N/N=C(/c1ccc2c(c1)CCCC2)C1CCCC1)c1cc2ccccc2cc1O`, the inhibition entry in the series on Influenza A virus [1], in the series on Influenza A virus [3], in the series on Influenza A virus [2] and with Influenza A virus [4] was “Active” in each case.

With `CCC/C(=N\NC(=O)c1cc2ccccc2cc1O)c1ccc2c(c1)CCCC2`, the inhibition result in the series on Influenza A virus [5] and in the series on Influenza A virus [6] was “inactive” throughout. Also, the inhibition entry in the series with Influenza A virus [1] and in the series with Influenza A virus [2] was “Active” each time.

In the case of `CN(C)CCC/C(=N\NC(=O)c1cc2ccccc2cc1O)c1ccc2c(c1)CCCC2`, the inhibition result with Influenza A virus [1] and with Influenza A virus [2] was “Active” in each case. Also, the inhibition entry in the series on Influenza A virus [3] and with Influenza A virus [4] was “inactive” throughout.

Turning to `CC/C(=N\NC(=O)c1cc2ccccc2cc1O)c1ccc2c(c1)CCCC2`, the inhibition entry with Influenza A virus [7], in the series with Influenza A virus [1], in the series with Influenza A virus [2] and in the series with Influenza A virus [8] was “Active” throughout.

Turning to `O=C(N/N=C(\CCCCl)c1ccc2c(c1)CCCC2)c1cc2ccccc2cc1O`, the inhibition result in the series on Influenza A virus [1] and in the series on Influenza A virus [2] was “Active” in each case. Further, the inhibition entry in the series with Influenza A virus [3] and with Influenza A virus [4] was “inactive” in each case.

Take `O=C(N/N=C(/c1ccc2c(c1)CCCC2)C1CCCCC1)c1cc2ccccc2cc1O`: the inhibition entry in the series with Influenza A virus [9], in the series on Influenza A virus [10], in the series on Influenza A virus [3], with Influenza A virus [2] and in the series with Influenza A virus [4] was “Active” each time.

With `O=C(N/N=C(\c1ccccc1)c1ccc2c(c1)CCCC2)c1cc2ccccc2cc1O`, the inhibition result with Influenza A virus [11] and in the series on Influenza A virus [12] was “Active” each time. Also, the Activity entry in the series on MDCK was “Non-toxic”. Moreover, in the series with Influenza A virus [13], the “fold change (FC)” value is listed as 1000.

In the case of `CC(C)/C(=N\NC(=O)c1cc2ccccc2cc1O)c1ccc2c(c1)CCCC2`, the inhibition result in the series with Influenza A virus [7] and in the series on Influenza A virus [8] was “Active” throughout.
